According to ChEMBL document CHEMBL4422612, “Small Molecule Inhibitor that Stabilizes the Autoinhibited Conformation of the Oncogenic Tyrosine Phosphatase SHP2” (J Med Chem, 2019):
Substitutions are numbered along the chain they refer to. Active and inactive are the calls of the source. The calls are words filed in the database; no cut-off is given here.

Experiments:
[1] = test system: NCI-H661; assay: Growth inhibition of PTPN11 N58S mutant harboring human NCI-H661 cells after 48 hrs by cell proliferation-based assay; assay type: functional
How it was run: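 H661 (PTPN11 N58S/+) and H596 (WT PTPN11) lung cancer cells exposed to a concentration series for 48 h, DMSO as control. Cell number measured by One Solution proliferation assay. Triplicates from one of three repeated experiments.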

[2] = test system: T1, Tyrosine-protein phosphatase non-receptor type 11 (Mus musculus), P35235 [E76K]; assay: Inhibition of Ptpn11 E76K mutant in Ptpn11 E76K mutant /Mx1-Cre containing mouse bone marrow cells assessed as reduction in GM-CSF-induced colony forming units at 1.25 to 5 uM after 7 days by inverted microscopy
T1 sequence (whole entry): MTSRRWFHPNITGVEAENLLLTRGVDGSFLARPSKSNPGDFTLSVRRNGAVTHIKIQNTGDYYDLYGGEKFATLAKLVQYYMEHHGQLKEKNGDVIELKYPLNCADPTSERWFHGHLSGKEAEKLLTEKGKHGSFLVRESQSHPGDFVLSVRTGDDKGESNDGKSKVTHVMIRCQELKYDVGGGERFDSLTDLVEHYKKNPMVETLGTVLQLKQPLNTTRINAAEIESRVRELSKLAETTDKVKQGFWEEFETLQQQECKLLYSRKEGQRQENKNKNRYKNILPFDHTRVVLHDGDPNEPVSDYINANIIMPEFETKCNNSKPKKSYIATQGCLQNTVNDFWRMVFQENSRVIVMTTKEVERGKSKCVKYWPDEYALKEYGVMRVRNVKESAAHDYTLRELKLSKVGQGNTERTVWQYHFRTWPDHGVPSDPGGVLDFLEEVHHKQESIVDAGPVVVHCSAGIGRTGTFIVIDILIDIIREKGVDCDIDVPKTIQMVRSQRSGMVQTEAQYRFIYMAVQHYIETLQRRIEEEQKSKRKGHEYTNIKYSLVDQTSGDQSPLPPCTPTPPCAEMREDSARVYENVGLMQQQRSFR
How it was run: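 Bone marrow from Ptpn11 E76K/+/Mx1-Cre+ and +/+/Mx1-Cre+ mice, 2×10⁴ cells/mL, in 0.9% methylcellulose IMDM with 30% FBS and GM-CSF 1.0 ng/mL, plus compound or DMSO. CFU-GM and CFU-M counted at day 7, normalized to WT DMSO colonies. Mean ± SD of three experiments.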

[3] = test system: T2, Tyrosine-protein phosphatase non-receptor type 11 (Homo sapiens), Q06124 [E76K]; assay: Inhibition of Ptpn11 E76K mutant in bone marrow cells isolated from JMML patient assessed as inhibition of GM-CSF-induced colony forming units at 1.25 to 5 uM after 14 days by inverted microscopy; assay type: cell-based
T2 sequence (whole entry): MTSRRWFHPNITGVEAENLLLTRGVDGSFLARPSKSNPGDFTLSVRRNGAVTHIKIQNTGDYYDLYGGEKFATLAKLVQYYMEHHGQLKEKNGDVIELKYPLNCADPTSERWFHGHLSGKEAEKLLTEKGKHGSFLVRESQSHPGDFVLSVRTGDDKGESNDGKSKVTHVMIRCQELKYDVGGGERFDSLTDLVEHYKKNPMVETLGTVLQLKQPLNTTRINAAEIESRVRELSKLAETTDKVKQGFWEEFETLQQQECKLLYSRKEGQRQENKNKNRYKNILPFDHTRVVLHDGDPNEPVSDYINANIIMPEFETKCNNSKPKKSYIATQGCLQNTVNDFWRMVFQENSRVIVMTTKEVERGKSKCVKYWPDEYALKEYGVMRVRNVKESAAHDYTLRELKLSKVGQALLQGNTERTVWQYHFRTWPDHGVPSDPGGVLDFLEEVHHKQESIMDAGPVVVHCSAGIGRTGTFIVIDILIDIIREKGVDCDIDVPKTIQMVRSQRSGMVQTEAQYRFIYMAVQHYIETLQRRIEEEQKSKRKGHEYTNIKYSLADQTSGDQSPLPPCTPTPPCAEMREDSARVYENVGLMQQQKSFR
How it was run: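 JMML patient splenocytes, marrow or blood cells (PTPN11 E76K/+), 5×10⁴ cells/mL, with healthy apheresis controls. Plated in 0.9% methylcellulose IMDM with 30% FBS, glutamine, β-mercaptoethanol and GM-CSF 1.0 ng/mL, plus compound or DMSO. Myeloid colonies counted at 14 days, 37 °C, 5% CO2, normalized to DMSO.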

[4] = molecular target: T3, Tyrosine-protein phosphatase non-receptor type 11 (Homo sapiens) (UniProt Q06124); assay: Inhibition of wild type recombinant human SHP2 at 50 uM using H-Glu-Phe-pTyr-Ala-Glu-Val-Gly-Arg-Ser-Pro-Pro-Asp-Pro-Ala-Lys as substrate preincubated for 30 mins followed by substrate addition and measured after 30 mins by Malachite Green-reagent based assay
T3 sequence (whole entry): T1 sequence (whole entry) with K76E, V450M, V550A, R590K
How it was run: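 Full-length SHP2 or SHP1 (0.1 µg) preincubated with compound 30 min at room temperature in 25 mM Tris-HCl pH 7.4, 50 mM NaCl, 5 mM DTT, 2.5 mM EDTA. Phospho-peptide substrate added to 50 µM final; 30 min at 30 °C. Released phosphate read by Malachite Green at OD620. IC50 from six concentrations; three experiments.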

[5] = molecular target: T3, Tyrosine-protein phosphatase non-receptor type 11 (Homo sapiens); assay: Ratio of IC50 for inhibition of recombinant full length human GST-tagged SHP2 PTP domain using pNPP as substrate pre-incubated for 15 mins before pNPP substrate addition and measured after 15 mins to IC50 for inhibition of wild type recombinant human SHP2 using H-Glu-Phe-pTyr-Ala-Glu-Val-Gly-Arg-Ser-Pro-Pro-Asp-Pro-Ala-Lys as substrate preincubated for 30 mins followed by substrate addition and measured after 30 mins by Malachite Green-reagent based assay

CCOc1cc(O)c(C(=O)/C=C/c2ccc(Cl)cc2Cl)cc1CN1CCC=C(n2c(=O)[nH]c3ccccc32)C1
growth inhibition (GI) [1]: Active | inhibition [2]: Active | inhibition [3]: Active | inhibition [4]: Active | Ratio IC50 [5]: > 2
